Reference: ChEMBL document CHEMBL3351414, “Novel 9'-substituted-noscapines: synthesis with Suzuki cross-coupling, structure elucidation and biological evaluation” (Eur J Med Chem, 2014)
Activity calls are given as the source filed them. The calls are words filed in the database; no cut-off is given here.

Tests used:
HeLa [1] = test: Effect on cell morphology in human HeLa cells at 25 uM after 24 hrs using phalloidin staining by confocal microscopy; format: functional, cell-based
How it was run: (§1)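 After 24 h at 25 µM, HeLa cells were stained with anti-PCM1 and Alexa-conjugated secondary antibody, with phalloidin-tetramethylrhodamine B for actin and DAPI for nuclei. Cells were imaged by confocal microscopy at 60×.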

HeLa [2] = test: Induction of apoptosis in human HeLa cells assessed as PARP cleavage at 25 uM after 24 to 48 hrs by Western blot analysis; format: functional, cell-based
How it was run: (§2)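 HeLa cells treated 24 or 48 h at 25 µM, then lysed. 20 µg protein per lane was run on SDS-PAGE and transferred to PVDF. Membranes were probed 2 h at room temperature for cleaved caspase-9, caspase-3, cleaved PARP, Bcl-2, Mcl-1 or Bax, with peroxidase secondary antibody and ECL. β-Actin reprobe served as loading control.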

HeLa [3] = test: Induction of apoptosis in human HeLa cells assessed as caspase 3 cleavage at 25 uM after 24 to 48 hrs by Western blot analysis; format: functional, cell-based; how it was run: as §2
Tubulin (Bos taurus) = Tubulin (Bos taurus) (UniProt Q6B856+Q862L2+Q862F3); test: Displacement of [3H]colchicine from bovine brain tubulin at 500 uM after 10 mins by liquid scintillation counting
HeLa [4] = test: Cell cycle arrest in human HeLa cells assessed as accumulation at G2/M phase at 25 uM after 24 hrs by flow cytometry; format: functional
How it was run: (§3)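 5×10^5 HeLa or Jurkat cells exposed to graded compound concentrations for 24 h. Cells were fixed in ice-cold 70% ethanol, lysed with RNase A/0.1% Triton X-100 buffer and stained with propidium iodide. DNA content was read by flow cytometry. Phase percentages are mean ± SEM of three independent experiments.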

HeLa [5] = test: Induction of apoptosis in human HeLa cells assessed as ROS production at 6.2 to 50 uM after 24 to 48 hrs using H2-DCFDA -based flow cytometry relative to control; format: functional, cell-based
How it was run: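 HeLa cells incubated 24 or 48 h at the indicated concentrations, stained with H2-DCFDA and analysed by flow cytometry. Data are mean ± SEM of three independent experiments.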

HeLa [6] = test: Induction of apoptosis in human HeLa cells assessed as late necrotic cells at 25 uM after 24 hrs using Annexin-V/PI staining by flow cytometry (reference value: 3.70 %); format: functional
HeLa [7] = test: Cell cycle arrest in human HeLa cells assessed as accumulation at G2/M phase after 24 hrs by flow cytometry; format: functional, cell-based; how it was run: as §3
HeLa [8] = test: Antiproliferative activity against human HeLa cells assessed as reduction in cell viability after 72 hrs by MTT assay; format: functional, cell-based
How it was run: (§4)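 Cells kept in RPMI-1640 (Jurkat, SEM, RS4;11) or DMEM (A549, HeLa, IGROV-1, HT-29) with 10% FBS plus penicillin/streptomycin. 8×10^3 cells per well were left 18 h at 37 °C in 5% CO2. Medium was then replaced with fresh medium holding graded compound concentrations from 10 mM DMSO stocks. Cells were incubated 72 h and viability read by MTT. IC50 is the mean ± SEM from dose–response curves of at least three independent experiments.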

HeLa [9] = test: Induction of apoptosis in human HeLa cells assessed as reduction in Mcl-1 expression at 25 uM after 48 hrs by Western blot analysis; format: functional, cell-based; how it was run: as §2
HeLa [10] = test: Induction of apoptosis in human HeLa cells assessed as early apoptotic cells at 25 uM after 24 hrs using Annexin-V/PI staining by flow cytometry (reference value: 5.26 %); format: functional
HeLa [11] = test: Induction of apoptosis in human HeLa cells assessed as reduction in Bcl-2 expression at 25 uM after 48 hrs by Western blot analysis; format: functional, cell-based; how it was run: as §2
HeLa [12] = test: Induction of apoptosis in human HeLa cells at 6.2 to 50 uM using Annexin-V/PI staining by flow cytometry; format: functional, cell-based; settings: TDE = time-dependent effect
HeLa [13] = test: Induction of apoptosis in human HeLa cells assessed as viable cells at 25 uM after 24 hrs using Annexin-V/PI staining by flow cytometry (reference value: 86.7 %); format: functional; settings: read-out: Activity
CCRF-CEM = test: Antiproliferative activity against human CEM cells assessed as reduction in cell viability after 72 hrs by MTT assay; format: functional, cell-based
HeLa [14] = test: Induction of apoptosis in human HeLa cells assessed as mitochondrial membrane depolarization at 6.2 to 50 uM using JC-1 staining-based fluorescence assay; format: functional, cell-based; settings: TDE = time-dependent effect
How it was run: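 Mitochondrial membrane potential was read with the JC-1 dye in HeLa cells after 24 or 48 h at graded concentrations. Data are mean ± SEM of three independent experiments.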

HeLa [15] = test: Induction of apoptosis in human HeLa cells assessed as reduction in Bcl-2 expression at 25 uM after 24 hrs by Western blot analysis; format: functional, cell-based; how it was run: as §2
[16] = Antiproliferative activity against human SEM cells assessed as reduction in cell viability after 72 hrs by MTT assay; format: functional, cell-based; how it was run: as §4
HeLa [17] = test: Effect on cell morphology in human HeLa cells assessed as disorganization of actin filament at 25 uM after 24 hrs by confocal microscopy relative to control; format: functional, cell-based; how it was run: as §1
HeLa [18] = test: Induction of apoptosis in human HeLa cells assessed as caspase 9 cleavage at 25 uM after 24 to 48 hrs by Western blot analysis; format: functional, cell-based; how it was run: as §2
HeLa [19] = test: Induction of apoptosis in human HeLa cells after 24 to 48 hrs using Annexin-V/PI staining by flow cytometry; format: functional, cell-based
A549 = test: Antiproliferative activity against human A549 cells assessed as reduction in cell viability after 72 hrs by MTT assay; format: functional, cell-based; settings: A549, 72 h; how it was run: as §4
Jurkat [20] = test: Cell cycle arrest in human Jurkat cells assessed as accumulation at G2/M phase after 24 hrs by flow cytometry; format: functional, cell-based; how it was run: as §3
IGROV-1 = test: Antiproliferative activity against human IGROV1 cells assessed as reduction in cell viability after 72 hrs by MTT assay; format: functional, cell-based; settings: IGROV-1, 72 h; how it was run: as §4
Tubulin = Tubulin (Bos taurus, UniProt Q6B856+Q862L2+Q862F3); test: Inhibition of bovine brain tubulin assessed as rate of assembly preincubated for 15 mins by turbidimetry
How it was run: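 Bovine brain tubulin at 10 µM (1.0 mg/mL) in 0.8 M monosodium glutamate pH 6.6 with 4% DMSO and varying compound was preincubated 15 min at 30 °C, then chilled. GTP was added to 0.4 mM final and the temperature jumped from 0 to 30 °C. Turbidity was followed at 350 nm, scoring either maximum rate or extent of assembly at 20 min.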

HeLa [21] = test: Cell cycle arrest in human HeLa cells assessed as accumulation at G2/M phase at 10 to 25 uM after 24 hrs by flow cytometry; format: functional, cell-based; how it was run: as §3
HeLa [22] = test: Induction of apoptosis in human HeLa cells assessed as late apoptotic cells at 25 uM after 24 hrs using Annexin-V/PI staining by flow cytometry (reference value: 4.31 %); format: functional
Jurkat [23] = test: Antiproliferative activity against human Jurkat cells assessed as reduction in cell viability after 72 hrs by MTT assay; format: functional, cell-based; how it was run: as §4
HeLa [24] = test: Downregulation of phosphorylated form of cdc25c protein level in human HeLa cells at 25 uM after 24 hrs by Western blot analysis; format: functional, cell-based
How it was run: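 HeLa cells treated 24 or 48 h at 25 µM, then washed in PBS and lysed 30 min on ice. 20 µg protein per lane was resolved on 7.5–15% SDS-PAGE and blotted to PVDF. Blots were probed for cyclin B, p-cdc2 Tyr15, cdc25C and γH2A.X, with β-actin reprobe as loading control and ECL detection.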

inhibition (Tubulin (Bos taurus)) [%]	IC50 (HeLa [8]) [µM]	IC50 (CCRF-CEM) [µM]	SMILES	Activity (HeLa [1])	Activity (HeLa [2])	Activity (HeLa [3])	Activity (HeLa [4]) [%]	Activity (HeLa [5])	Activity (HeLa [6]) [%]	Activity (HeLa [7])	Activity (HeLa [9])	Activity (HeLa [10]) [%]	Activity (HeLa [11])	Activity (HeLa [12])	viability at 25 µM (HeLa [13]) [%]	Activity (HeLa [14])	Activity (HeLa [15])	IC50 [16] [µM]	Activity (HeLa [17])	Activity (HeLa [18])	also measured
39	5.2	8.8	COc1ccc2c(c1OC)C(=O)O[C@@H]2[C@H]1c2c(c(C)c3c(c2OC)OCO3)CCN1C	Active	Active	Active	>80	Active	17.1	Dose-dependent effect	Active	12.5	Active	tde	9.8	tde	Active	4.3	Active	Active	Activity (HeLa [19]): Dose-dependent effect; IC50 (A549): > 100 µM; Activity (Jurkat [20]): Dose-dependent effect; IC50 (IGROV-1): 62.4 µM; IC50 (Tubulin): 220 µM; Activity (HeLa [21]): Active; Activity (HeLa [22]): 13.9%; IC50 (Jurkat [23]): 5.9 µM; Activity (HeLa [24]): Active
64	12.8	11.8	COc1ccc2c(c1OC)C(=O)O[C@@H]2[C@H]1c2c(c(-c3ccc(C)cc3)c3c(c2OC)OCO3)CCN1C	Active	Active	Active	>80	Active	11.1	Dose-dependent effect	Active	14.3	Active	tde	5.88	tde	inactive	7.4	Active	Active	Activity (HeLa [19]): Dose-dependent effect; IC50 (A549): 22.2 µM; Activity (Jurkat [20]): Dose-dependent effect; IC50 (IGROV-1): 66.3 µM; IC50 (Tubulin): 45 µM; Activity (HeLa [21]): Active; Activity (HeLa [22]): 22.9%; IC50 (Jurkat [23]): 5.1 µM; Activity (HeLa [24]): Active
34	2.6	2.8	COc1ccc2c(c1OC)C(=O)O[C@@H]2[C@H]1c2c(c(Br)c3c(c2OC)OCO3)CCN1C	Active	Active	Active	>80	Active	53.7	Dose-dependent effect	Active	57.3	Active	tde	76.8	tde	Active	1.8	Active	Active	Activity (HeLa [19]): Dose-dependent effect; IC50 (A549): 73.9 µM; Activity (Jurkat [20]): Dose-dependent effect; IC50 (IGROV-1): 78.2 µM; IC50 (Tubulin): > 400 µM; Activity (HeLa [21]): Active; Activity (HeLa [22]): 44.7%; IC50 (Jurkat [23]): 3 µM; Activity (HeLa [24]): Active
